Test results taken from ChEMBL document CHEMBL2146464, “Structure-activity relationship study of nitrosopyrimidines acting as antifungal agents” (Bioorg Med Chem, 2012).
Values after ≈ are worked out from the molar mass of the structure shown. Active and inactive are the calls of the source. The rule behind the calls is not given here.

Experiments:
Candida tropicalis [1] = assay: Antifungal activity against Candida tropicalis assessed as growth inhibition at 62.5 ug/mL by microplate reader analysis; format: functional; details: read-out: GI
Cryptococcus neoformans [2] = assay: Antifungal activity against Cryptococcus neoformans ATCC 32264 after 48 hrs by microplate reader analysis; format: functional; details: ATCC 32264, 48 h
Outline: (§1)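 Microplate growth-inhibition assay in RPMI-1640, compound at final 250–0.98 µg/mL (DMSO ≤1%). Inoculum 1–5 × 10³ CFU/mL. Sterility and DMSO growth controls included. Percent inhibition is computed from blank-corrected OD relative to the growth control, tested in duplicate.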

Candida tropicalis [3] = assay: Antifungal activity against Candida tropicalis by microplate reader analysis; format: functional
Candida albicans [4] = assay: Antifungal activity against Candida albicans ATCC 10231 assessed as growth inhibition at 62.5 ug/mL after 24 hrs by microplate reader analysis; format: functional; details: ATCC 10231, 24 h, read-out: GI
Outline: (§2)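 96-well RPMI-1640 wells with compound at final 250–0.98 µg/mL (DMSO ≤1%). Inoculum 100 µL, 1–5 × 10³ CFU/mL, 200 µL final. Each well includes growth (DMSO, no compound) and sterility controls. % inhibition = 100 − (CTW−SCW)/(GCW−SCW) × 100, run in duplicate.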

Cryptococcus neoformans [5] = assay: Antifungal activity against Cryptococcus neoformans ATCC 32264 assessed as growth inhibition at 15.6 ug/mL after 48 hrs by microplate reader analysis; format: functional; details: ATCC 32264, 48 h, read-out: GI; outline: as §1
Candida albicans [6] = assay: Antifungal activity against Candida albicans ATCC 10231 assessed as growth inhibition at 250 ug/mL after 24 hrs by microplate reader analysis; format: functional; details: ATCC 10231, 24 h, read-out: GI; outline: as §2
Aspergillus flavus = assay: Antifungal activity against Aspergillus flavus ATCC 9170 at 0.98 to 250 ug/mL by NCCLS broth microdilution method; format: functional, organism-based
Outline: (§3)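 MIC by broth microdilution per NCCLS M27-A3/M38-A2 in RPMI-1640 buffered to pH 7.0 with MOPS. Twofold dilutions from 250–0.98 µg/mL, final DMSO ≤1%. Inoculum 1–5 × 10³ CFU/mL. Incubated in a moist dark chamber, 30 °C for Aspergillus and 28–30 °C for dermatophytes. Read visually when control growth allowed. Endpoint is the lowest concentration giving total inhibition of visible growth (MIC100).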

Candida albicans [7] = assay: Antifungal activity against Candida albicans ATCC 10231 assessed as growth inhibition at 31.25 ug/mL after 24 hrs by microplate reader analysis; format: functional; details: ATCC 10231, 24 h, read-out: GI; outline: as §2
Trichophyton rubrum [8] = assay: Fungicidal activity against Trichophyton rubrum CCC 110 at 0.98 to 250 ug/mL after 48 hrs by agar plate dilution method; format: functional, organism-based
Outline: (§4)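 Samples from each clear well of the MIC broth microdilution tray were plated onto RPMI-1640 agar buffered with MOPS. That tray had compounds twofold diluted in RPMI (pH 7.0, MOPS) from 250–0.98 µg/mL with inoculum of 1–5 × 10³ CFU/mL, incubated at 28–30 °C for dermatophytes. Plates were incubated at 30 °C and read at 48 h. MFC was taken as the lowest concentration giving total inhibition of visible growth.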

Cryptococcus neoformans [9] = assay: Antifungal activity against Cryptococcus neoformans ATCC 32264 assessed as growth inhibition at 250 ug/mL after 48 hrs by microplate reader analysis; format: functional; details: ATCC 32264, 48 h, read-out: GI; outline: as §1
Candida albicans [10] = assay: Antifungal activity against Candida albicans ATCC 10231 assessed as growth inhibition at 125 ug/mL after 24 hrs by microplate reader analysis; format: functional; details: ATCC 10231, 24 h, read-out: GI; outline: as §2
Cryptococcus neoformans [11] = assay: Antifungal activity against Cryptococcus neoformans ATCC 32264 assessed as growth inhibition at 3.9 ug/mL after 48 hrs by microplate reader analysis; format: functional; details: ATCC 32264, 48 h, read-out: GI; outline: as §1
Cryptococcus neoformans [12] = assay: Antifungal activity against Cryptococcus neoformans ATCC 32264 assessed as growth inhibition at 7.8 ug/mL after 48 hrs by microplate reader analysis; format: functional; details: ATCC 32264, 48 h, read-out: GI; outline: as §1
Candida albicans [13] = assay: Fungicidal activity against Candida albicans ATCC 10231 after 48 hrs by agar plate dilution method; format: functional; details: ATCC 10231, 48 h
Outline: (§5)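 MFC: after the microdilution MIC, material from each clear well was plated onto RPMI-1640 agar buffered with MOPS. Plates incubated at 30 °C and read after 48 h. MFC is the lowest concentration giving total inhibition of visible growth.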

Candida tropicalis [14] = assay: Antifungal activity against Candida tropicalis assessed as growth inhibition at 7.8 ug/mL by microplate reader analysis; format: functional; details: read-out: GI
Candida tropicalis [15] = assay: Antifungal activity against Candida tropicalis assessed as growth inhibition at 31.25 ug/mL by microplate reader analysis; format: functional; details: read-out: GI
Aspergillus niger = assay: Antifungal activity against Aspergillus niger ATCC 9029 at 0.98 to 250 ug/mL by NCCLS broth microdilution method; format: functional, organism-based; outline: as §3
Nannizzia gypsea = assay: Antifungal activity against Microsporum gypseum CCC 115 at 0.98 to 250 ug/mL by NCCLS broth microdilution method; format: functional, organism-based; outline: as §3
Cryptococcus neoformans [16] = assay: Fungicidal activity against Cryptococcus neoformans ATCC 32264 after 48 hrs by agar plate dilution method; format: functional; details: ATCC 32264, 48 h; outline: as §5
Candida albicans [17] = assay: Antifungal activity against Candida albicans ATCC 10231 assessed as growth inhibition at 7.8 ug/mL after 24 hrs by microplate reader analysis; format: functional; details: ATCC 10231, 24 h, read-out: GI; outline: as §2
Aspergillus fumigatus = assay: Antifungal activity against Aspergillus fumigatus ATCC 26934 at 0.98 to 250 ug/mL by NCCLS broth microdilution method; format: functional, organism-based; outline: as §3
Candida tropicalis [18] = assay: Antifungal activity against Candida tropicalis assessed as growth inhibition at 15.6 ug/mL by microplate reader analysis; format: functional; details: read-out: GI
Candida albicans [19] = assay: Antifungal activity against Candida albicans ATCC 10231 after 24 hrs by microplate reader analysis; format: functional; details: ATCC 10231, 24 h; outline: as §2
Trichophyton rubrum [20] = assay: Antifungal activity against Trichophyton rubrum CCC 110 by NCCLS broth microdilution method; format: functional; details: read-out: MIC100; outline: as §3
Cryptococcus neoformans [21] = assay: Antifungal activity against Cryptococcus neoformans ATCC 32264 assessed as growth inhibition at 31.25 ug/mL after 48 hrs by microplate reader analysis; format: functional; details: ATCC 32264, 48 h, read-out: GI; outline: as §1
Candida albicans [22] = assay: Antifungal activity against Candida albicans ATCC 10231 after 48 hrs by NCCLS broth microdilution method; format: functional; details: ATCC 10231, 48 h, read-out: MIC100
Outline: (§6)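 Yeast MIC by NCCLS M27-A3 broth microdilution in RPMI-1640 buffered to pH 7.0 with MOPS. Twofold dilutions of 250–0.98 µg/mL, final DMSO ≤1%. Inoculum 1–5 × 10³ CFU/mL. Incubated at 30 °C in a moist dark chamber. Read visually at 48 h. MIC100 is the lowest concentration with no visible growth versus drug-free control.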

Candida albicans [23] = assay: Antifungal activity against Candida albicans ATCC 10231 assessed as growth inhibition at 3.9 ug/mL after 24 hrs by microplate reader analysis; format: functional; details: ATCC 10231, 24 h, read-out: GI; outline: as §2
Cryptococcus neoformans [24] = assay: Antifungal activity against Cryptococcus neoformans ATCC 32264 after 48 hrs by NCCLS broth microdilution method; format: functional; details: ATCC 32264, 48 h, read-out: MIC100; outline: as §6
[25] = system: Trichophyton mentagrophytes; assay: Fungicidal activity against Trichophyton mentagrophytes ATCC 9972 at 0.98 to 250 ug/mL after 48 hrs by agar plate dilution method; format: functional, organism-based; outline: as §4
[26] = Acute toxicity in bony fish assessed as mortality at 35 ug/mL after 96 hrs; details: actinopterygii; read-out: Activity
Outline: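 Guppy (Poecilia reticulata) acute static exposure: 10 fish per concentration in 2 L wide-mouthed jars holding the test solution. Compounds were added from […] to give the final concentrations. Dead fish were counted and removed every 24 h, with general condition noted; percentage mortality was scored at 96 h. Two experiments, each in triplicate.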

[27] = system: Trichophyton mentagrophytes; assay: Antifungal activity against Trichophyton mentagrophytes ATCC 9972 by NCCLS broth microdilution method; format: functional; details: read-out: MIC100; outline: as §3
Candida tropicalis [28] = assay: Fungicidal activity against Candida tropicalis after 48 hrs by agar plate dilution method; format: functional; outline: as §5
Cryptococcus neoformans [29] = assay: Antifungal activity against Cryptococcus neoformans ATCC 32264 assessed as growth inhibition at 62.5 ug/mL after 48 hrs by microplate reader analysis; format: functional; details: ATCC 32264, 48 h, read-out: GI; outline: as §1
Candida tropicalis [30] = assay: Antifungal activity against Candida tropicalis assessed as growth inhibition at 3.9 ug/mL by microplate reader analysis; format: functional; details: read-out: GI
Candida albicans [31] = assay: Antifungal activity against Candida albicans ATCC 10231 assessed as growth inhibition at 15.6 ug/mL after 24 hrs by microplate reader analysis; format: functional; details: ATCC 10231, 24 h, read-out: GI; outline: as §2
Cryptococcus neoformans [32] = assay: Antifungal activity against Cryptococcus neoformans ATCC 32264 assessed as growth inhibition at 125 ug/mL after 48 hrs by microplate reader analysis; format: functional; details: ATCC 32264, 48 h, read-out: GI; outline: as §1
Candida tropicalis [33] = assay: Antifungal activity against Candida tropicalis after 48 hrs by NCCLS broth microdilution method; format: functional; details: read-out: MIC100; outline: as §6
Candida tropicalis [34] = assay: Antifungal activity against Candida tropicalis assessed as growth inhibition at 125 ug/mL by microplate reader analysis; format: functional; details: read-out: GI
Candida tropicalis [35] = assay: Antifungal activity against Candida tropicalis assessed as growth inhibition at 250 ug/mL by microplate reader analysis; format: functional; details: read-out: GI

For CCCCNc1nc(N)nc(OC)c1N=O, the inhibition of growth at 62.5 µg/mL (Candida tropicalis [1]) was 100%, the MIC50 (Cryptococcus neoformans [2]) was 7.8 µg/mL (≈ 34.6 µM) and the MIC50 (Candida tropicalis [3]) was 7.8 µg/mL (≈ 34.6 µM). The inhibition of growth at 62.5 µg/mL (Candida albicans [4]) was 100%, the inhibition of growth at 15.6 µg/mL (Cryptococcus neoformans [5]) was 63.1% and the inhibition of growth at 250 µg/mL (Candida albicans [6]) was 100%. The Activity (Aspergillus flavus) was “inactive”, the inhibition of growth at 31.25 µg/mL (Candida albicans [7]) was 98.2% and the Activity (Trichophyton rubrum [8]) was “inactive”. For the same molecule, the inhibition of growth at 250 µg/mL (Cryptococcus neoformans [9]) was 100%, the inhibition of growth at 125 µg/mL (Candida albicans [10]) was 100% and the inhibition of growth at 3.9 µg/mL (Cryptococcus neoformans [11]) was 11.3%. For the same molecule, the inhibition of growth at 7.8 µg/mL (Cryptococcus neoformans [12]) was 52.4%, the MFC (Candida albicans [13]) was 250 µg/mL (≈ 1110 µM) and the inhibition of growth at 7.8 µg/mL (Candida tropicalis [14]) was 57.7%. For the same molecule, the inhibition of growth at 31.25 µg/mL (Candida tropicalis [15]) was 93.2%, the Activity (Aspergillus niger) was “inactive” and the Activity (Nannizzia gypsea) was “inactive”. For the same molecule, the MFC (Cryptococcus neoformans [16]) was 250 µg/mL (≈ 1110 µM), the inhibition of growth at 7.8 µg/mL (Candida albicans [17]) was 50.4% and the Activity (Aspergillus fumigatus) was “inactive”. It also gave an inhibition of growth at 15.6 µg/mL (Candida tropicalis [18]) of 85.2%, an MIC50 (Candida albicans [19]) of 7.8 µg/mL (≈ 34.6 µM) and an MIC (Trichophyton rubrum [20]) of 250 µg/mL (≈ 1110 µM). For the same molecule, the inhibition of growth at 31.25 µg/mL (Cryptococcus neoformans [21]) was 75%, the MIC (Candida albicans [22]) was 62.5 µg/mL (≈ 277 µM) and the inhibition of growth at 3.9 µg/mL (Candida albicans [23]) was 20%. The MIC (Cryptococcus neoformans [24]) was 125 µg/mL (≈ 555 µM), the Activity [25] was “inactive” and the mortality at 96 h, 35 ug/mL [26] was 0%. The MIC [27] was 250 µg/mL (≈ 1110 µM), the MFC (Candida tropicalis [28]) was 250 µg/mL (≈ 1110 µM) and the inhibition of growth at 62.5 µg/mL (Cryptococcus neoformans [29]) was 85.5%. The inhibition of growth at 3.9 µg/mL (Candida tropicalis [30]) was 16.3%, the inhibition of growth at 15.6 µg/mL (Candida albicans [31]) was 86.2% and the inhibition of growth at 125 µg/mL (Cryptococcus neoformans [32]) was 100%. It also gave an MIC (Candida tropicalis [33]) of 62.5 µg/mL (≈ 277 µM), an inhibition of growth at 125 µg/mL (Candida tropicalis [34]) of 100% and an inhibition of growth at 250 µg/mL (Candida tropicalis [35]) of 100%.
